In ChEMBL document CHEMBL1142465, “Novel potent inhibitors of A. thaliana cytokinin oxidase/dehydrogenase” (Bioorg Med Chem, 2008) one finds EC50, IC50 and Activity data, which are given here for 21 compounds.

The target in one data set is T1, Histidine kinase 3 (Arabidopsis thaliana, UniProt Q9C5U1).
T1 sequence (Q9C5U1 whole entry): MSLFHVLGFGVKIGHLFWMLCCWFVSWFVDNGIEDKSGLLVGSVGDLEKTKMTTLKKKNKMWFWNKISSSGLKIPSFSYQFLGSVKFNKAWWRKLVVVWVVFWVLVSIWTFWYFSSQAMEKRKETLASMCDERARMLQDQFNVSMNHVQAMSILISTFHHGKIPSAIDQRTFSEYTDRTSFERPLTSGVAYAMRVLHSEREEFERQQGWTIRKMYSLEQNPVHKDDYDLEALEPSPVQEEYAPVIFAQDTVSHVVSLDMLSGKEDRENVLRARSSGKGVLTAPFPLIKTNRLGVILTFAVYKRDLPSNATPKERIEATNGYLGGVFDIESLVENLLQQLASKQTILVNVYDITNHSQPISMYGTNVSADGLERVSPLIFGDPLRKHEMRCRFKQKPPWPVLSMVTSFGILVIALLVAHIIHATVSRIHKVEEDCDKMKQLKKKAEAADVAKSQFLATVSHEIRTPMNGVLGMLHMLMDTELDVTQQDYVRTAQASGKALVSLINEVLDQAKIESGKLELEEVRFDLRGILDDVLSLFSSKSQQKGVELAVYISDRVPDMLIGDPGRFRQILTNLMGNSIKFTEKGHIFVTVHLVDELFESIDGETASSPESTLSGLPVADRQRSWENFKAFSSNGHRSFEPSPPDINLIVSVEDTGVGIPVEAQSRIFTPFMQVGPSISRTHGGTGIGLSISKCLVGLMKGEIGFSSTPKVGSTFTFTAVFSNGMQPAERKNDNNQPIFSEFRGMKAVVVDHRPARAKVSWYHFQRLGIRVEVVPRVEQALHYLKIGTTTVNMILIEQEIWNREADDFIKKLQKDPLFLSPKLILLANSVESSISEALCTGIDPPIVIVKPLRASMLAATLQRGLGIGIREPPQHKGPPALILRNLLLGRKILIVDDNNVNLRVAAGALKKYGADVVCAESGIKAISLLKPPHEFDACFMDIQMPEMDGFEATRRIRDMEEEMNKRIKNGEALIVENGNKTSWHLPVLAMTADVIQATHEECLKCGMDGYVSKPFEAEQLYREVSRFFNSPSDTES
The data set is described as follows: Activation of Arabidopsis thaliana AHK3 receptor expressed in Escherichia coli KMI001 by beta-galactosidase activity.

For data set [1], the target named is T2, Cytokinin dehydrogenase 2 (Arabidopsis thaliana, UniProt Q9FUJ3).
T2 sequence (Q9FUJ3 whole entry): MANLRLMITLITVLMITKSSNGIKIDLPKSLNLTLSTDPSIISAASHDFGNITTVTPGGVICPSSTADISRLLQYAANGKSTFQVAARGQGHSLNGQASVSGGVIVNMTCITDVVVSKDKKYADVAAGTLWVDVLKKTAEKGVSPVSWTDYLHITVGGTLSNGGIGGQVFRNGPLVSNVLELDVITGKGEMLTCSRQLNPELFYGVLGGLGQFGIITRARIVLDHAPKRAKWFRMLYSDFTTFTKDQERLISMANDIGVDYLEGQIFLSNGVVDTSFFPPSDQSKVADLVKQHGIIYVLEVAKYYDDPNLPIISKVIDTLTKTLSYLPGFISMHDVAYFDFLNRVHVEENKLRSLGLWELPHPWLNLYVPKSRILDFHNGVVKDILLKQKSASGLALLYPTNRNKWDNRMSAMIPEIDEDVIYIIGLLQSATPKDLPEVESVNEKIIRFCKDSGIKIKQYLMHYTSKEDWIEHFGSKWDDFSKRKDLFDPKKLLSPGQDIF
The data set is described as follows: Inhibition of sArabidopsis thaliana CKX2 expressed in Saccharomyces cerevisiae 23344c ura-.

For data set [2], the system named is Nicotiana tabacum. Nature of the data set: Cytokinin-like effect in tobacco assessed as stimulation of callus growth at 1 umol/L relative to 6-benzylaminopurine. Type of data set: functional. The method in brief:
(§1)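 Cytokinin-dependent tobacco callus growth in 6-well plates, 3 mL MS medium per well, otherwise per published protocol. Compounds from DMSO stocks diluted into medium, final DMSO ≤0.2%. Five replicates per concentration, whole test repeated at least three times. Activity expressed relative to BAP set at 100 (reference 10^-6 M BAP) at the optimal concentration.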

Data set [3] concerns Amaranthus. The data set is described as follows: Cytokinin-like effect in Amaranthus cotyledons assessed as dark induction of betacyanin synthesis at 100 umol/L relative to 6-benzylaminopurine. The class given is functional. The note with it: at 100 µM.
The test system of a further data set is Triticum aestivum. The data set is described as follows: Cytokinin-like effect in wheat assessed as retention of chlorophyll in excised leaves at 100 umol/L by senescence assay relative to 6-benzylaminopurine. Type of data set: functional. Conditions: at 100 µM.
Data set [4] relates to Nicotiana tabacum. The data set is described as follows: Toxicity in tobacco assessed as inhibition of callus growth at 100 uM. The note with it: in vivo. In outline: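 Tobacco callus growth dose-response up to 100 µM in 6-well plates with 3 mL MS medium per well. Compounds from DMSO stocks diluted into medium, final DMSO ≤0.2%. Five replicates per concentration. Readings compared against a control treatment with no cytokinin.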

For data set [5], the system named is Nicotiana tabacum. Nature of the data set: Cytokinin-like effect in tobacco assessed as stimulation of callus growth at 10 umol/L relative to 6-benzylaminopurine. Type of data set: functional. Conditions: at 10 µM.
The subject of data set [6] is Amaranthus. Nature of the data set: Cytokinin-like effect in Amaranthus cotyledons assessed as dark induction of betacyanin synthesis at 10 umol/L relative to 6-benzylaminopurine. The class given is functional. In outline:
(§2)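 Dark induction of betacyanin synthesis in Amaranthus cotyledons, per previously published protocol. Compounds from DMSO stocks diluted into medium, final DMSO ≤0.2%. Five replicates per concentration, whole test repeated at least three times. Relative activity taken at the optimal concentration against BAP set at 100 (reference 10^-5 M BAP).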

Data set [7] relates to Nicotiana tabacum. The data set is described as follows: Cytokinin-like effect in tobacco assessed as stimulation of callus growth at 100 umol/L relative to 6-benzylaminopurine. The class given is functional. The method in brief: as §1
For another data set, the target named is Histidine kinase 4 (Arabidopsis thaliana, UniProt Q9C5U0). The data set is described as follows: Activation of Arabidopsis thaliana AHK4/CRE1 receptor expressed in Escherichia coli KMI001 by beta-galactosidase activity.
Data set [8] deals with Nicotiana tabacum. Nature of the data set: Cytokinin-like effect in tobacco assessed as stimulation of callus growth at 0.1 umol/L relative to 6-benzylaminopurine. Type of data set: functional. In outline:
as §1

Data set [9] concerns Amaranthus. Nature of the data set: Cytokinin-like effect in Amaranthus cotyledons assessed as dark induction of betacyanin synthesis at 0.1 umol/L relative to 6-benzylaminopurine. The class given is functional. In outline: as §2

Chain of Histidine kinase 4 (Q9C5U0 whole entry): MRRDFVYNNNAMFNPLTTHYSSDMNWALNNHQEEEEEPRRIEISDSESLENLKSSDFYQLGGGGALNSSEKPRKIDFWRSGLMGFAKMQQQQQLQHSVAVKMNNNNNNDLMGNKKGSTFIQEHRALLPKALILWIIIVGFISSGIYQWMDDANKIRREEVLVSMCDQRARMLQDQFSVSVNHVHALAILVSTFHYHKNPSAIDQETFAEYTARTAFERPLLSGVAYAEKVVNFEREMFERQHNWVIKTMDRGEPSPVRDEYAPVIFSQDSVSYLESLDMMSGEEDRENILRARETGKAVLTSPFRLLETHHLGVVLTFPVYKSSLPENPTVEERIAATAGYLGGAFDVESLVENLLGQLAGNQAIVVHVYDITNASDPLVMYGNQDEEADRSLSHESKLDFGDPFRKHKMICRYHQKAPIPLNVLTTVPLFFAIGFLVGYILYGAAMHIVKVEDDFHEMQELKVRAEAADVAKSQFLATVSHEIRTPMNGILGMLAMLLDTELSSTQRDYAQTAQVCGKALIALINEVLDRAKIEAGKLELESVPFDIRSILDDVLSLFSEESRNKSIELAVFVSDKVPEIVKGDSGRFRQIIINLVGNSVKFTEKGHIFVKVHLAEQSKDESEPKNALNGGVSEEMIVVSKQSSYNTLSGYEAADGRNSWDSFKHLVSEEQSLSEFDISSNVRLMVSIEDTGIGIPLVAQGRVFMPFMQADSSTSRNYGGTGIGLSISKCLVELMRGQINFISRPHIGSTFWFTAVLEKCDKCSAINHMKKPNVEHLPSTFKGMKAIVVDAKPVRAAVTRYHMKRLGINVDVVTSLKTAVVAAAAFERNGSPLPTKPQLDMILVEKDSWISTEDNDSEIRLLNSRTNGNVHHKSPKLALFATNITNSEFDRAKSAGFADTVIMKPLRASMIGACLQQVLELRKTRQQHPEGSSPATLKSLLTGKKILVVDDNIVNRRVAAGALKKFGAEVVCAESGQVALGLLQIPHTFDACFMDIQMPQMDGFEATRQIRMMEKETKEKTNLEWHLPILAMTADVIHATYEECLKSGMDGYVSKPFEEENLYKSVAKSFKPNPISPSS

As for `Fc1ccc(Nc2nc(Cl)nc3[nH]cnc23)cc1`, at Histidine kinase 3, it took 50 µM to reach a half-maximal effect (EC50). This compound also showed an IC50 in data set [1] of 50 µM. Besides, the Activity was 99% with Nicotiana tabacum [2], 92% with Amaranthus [3], 5% in the data set with Triticum aestivum and “Non-toxic” in the data set with Nicotiana tabacum [4].
At Histidine kinase 3, `Clc1cccc(Nc2nc(Cl)nc3[nH]cnc23)c1` registered an EC50 of 10.7 µM. 3.9 µM corresponded to half-maximal inhibition in [1] (IC50). Also, the figures for the Activity with Nicotiana tabacum [5], in the data set on Amaranthus [6] and in the data set with Triticum aestivum were 95%, 119% and 11.5%, respectively.
With `COc1cccc(Nc2nc([N+](=O)[O-])nc3[nH]cnc23)c1`, the IC50 in [1] is 14 µM. Moreover, the Activity in the data set with Nicotiana tabacum [7] is on record as 35.5%; in the data set with Amaranthus [3], 43%; with Triticum aestivum, 15%.
Consider `COc1ccc(Nc2nc(Cl)nc3[nH]cnc23)cc1`, for which the half-inhibitory concentration (IC50) in data set [1] was > 100 µM. The Activity in the data set on Nicotiana tabacum [5] is reported as 76%; with Amaranthus [3] it was 60%; in the data set with Triticum aestivum, 19%.
As to `COc1cccc(Nc2nc(F)nc3[nH]cnc23)c1`, the EC50 on Histidine kinase 4 and at Histidine kinase 3 was 19 µM in each case. In [1], this compound returned an IC50 of 1 µM. The Activity in the data set on Nicotiana tabacum [5] is listed as 74%; with Amaranthus [3], 107%; in the data set with Triticum aestivum, 13.5%.
`Fc1cccc(Nc2nc(Cl)nc3[nH]cnc23)c1`: the concentration for a half-maximal effect (EC50) stood at 24.8 µM at Histidine kinase 4 and 6 µM on Histidine kinase 3. In [1], this compound showed a half-inhibitory concentration (IC50) of 7.5 µM. Also, the Activity came out at 101% with Nicotiana tabacum [2], 147% in the data set on Amaranthus [3] and 15% in the data set with Triticum aestivum.
Regarding `Oc1ccc(Nc2nc(Cl)nc3[nH]cnc23)cc1`, the EC50 at Histidine kinase 4 amounted to 4.6 µM; on Histidine kinase 3, 16.5 µM. The IC50 in data set [1] is > 100 µM. The Activity in the data set on Nicotiana tabacum [7] came to 60%; in the data set with Amaranthus [3], 47.5%; in the data set with Triticum aestivum, 14%.
In the case of `c1ccc(Nc2ncnc3[nH]cnc23)cc1`, the concentration for a half-maximal effect (EC50) on Histidine kinase 3 is > 50 µM. Moreover, the figures for the Activity with Nicotiana tabacum [7], with Amaranthus [3] and in the data set with Triticum aestivum were 47%, 52% and 14%, respectively.
Regarding `COc1cccc(Nc2nc(Cl)nc3[nH]cnc23)c1`, the EC50 on Histidine kinase 4 was 7 µM; on Histidine kinase 3 it was 21 µM. The midpoint of inhibition in [1], the IC50, lay at 1.9 µM. Also, the Activity is listed as 103% with Nicotiana tabacum [5], 149% in the data set with Amaranthus [3] and 11% with Triticum aestivum.
`O=C(Nc1ccccc1)Nc1cnns1` [THIDIAZURON]: the EC50 at Histidine kinase 4 is 1 µM; on Histidine kinase 3 it was 0.95 µM. This compound registered a 50% inhibitory concentration (IC50) in [1] of 29 µM. For the same compound, the Activity amounted to 102.3% in the data set on Nicotiana tabacum [8], 121.1% in the data set on Amaranthus [9] and 108.7% in the data set with Triticum aestivum.
For `C/C(=C\CNc1ncnc2[nH]cnc12)CO`, the EC50 at Histidine kinase 4 was 1.1 µM; on Histidine kinase 3 it was 0.7 µM. In addition, the Activity in the data set on Nicotiana tabacum [5] worked out at 104.6%; with Amaranthus [3], 129.6%; in the data set with Triticum aestivum, 122%.
In data set [1], `COc1cccc(Nc2nc(N)nc3[nH]cnc23)c1` displayed a 50% inhibitory concentration (IC50) of 27 µM. For the same compound, the figures for the Activity with Nicotiana tabacum [5], in the data set with Amaranthus [3] and with Triticum aestivum were 71%, 116% and 16%, respectively.
Turning to `Oc1cccc(Nc2nc(Cl)nc3[nH]cnc23)c1`, the EC50 on Histidine kinase 4 amounted to 3.75 µM; on Histidine kinase 3, 13 µM. The 50% inhibitory concentration (IC50) in data set [1] turned out to be 3.75 µM. Also, the Activity stood at 111% with Nicotiana tabacum [5], 52% with Amaranthus [3] and 6% with Triticum aestivum.
In the case of `Clc1nc(Nc2ccccc2)c2nc[nH]c2n1`, the concentration for a half-maximal effect (EC50) at Histidine kinase 3 was > 50 µM. Besides, in data set [1], the half-inhibitory concentration (IC50) stood at 80 µM. For the same compound, the Activity is on record as 103% in the data set on Nicotiana tabacum [2], 139% in the data set on Amaranthus [3] and 23% in the data set on Triticum aestivum.
Consider `COc1cccc(Nc2ncnc3[nH]cnc23)c1`, for which the EC50 was 31 µM on Histidine kinase 4 and 2.3 µM on Histidine kinase 3. In data set [1], the IC50 is 12.4 µM. The results for the Activity with Nicotiana tabacum [5], in the data set with Amaranthus [3] and in the data set with Triticum aestivum were 42%, 124.5% and 13%, respectively.
As to `Clc1ccc(Nc2nc(Cl)nc3[nH]cnc23)cc1`, the figures for the EC50 at Histidine kinase 4 and on Histidine kinase 3 were > 50 µM and 15.1 µM, respectively. In addition, the IC50 in [1] turned out to be 25.4 µM. Besides, the results for the Activity in the data set with Nicotiana tabacum [5], in the data set on Amaranthus [3] and in the data set with Triticum aestivum were 77%, 139% and 10%, respectively.
As to `COc1cccc(Nc2nc(Cl)nc3c2ncn3C)c1`, the concentration for half-maximal inhibition (IC50) in data set [1] turned out to be 61 µM. The Activity with Nicotiana tabacum [5] was found to be 76%; in the data set on Amaranthus [3], 69%; in the data set on Triticum aestivum, 30%.
`Oc1ccccc1Nc1nc(Cl)nc2nc[nH]c12`: the values for the EC50 at Histidine kinase 4 and at Histidine kinase 3 were > 50 µM and 19 µM, respectively. Further, the IC50 in data set [1] is > 100 µM.
Compound `COc1ccccc1Nc1nc(Cl)nc2[nH]cnc12` yielded a 50% effective concentration (EC50) at Histidine kinase 3 of 33 µM. Besides, the 50% inhibitory concentration (IC50) in data set [1] was > 100 µM. The Activity with Nicotiana tabacum [5] was determined as 100%; in the data set on Amaranthus [3] it was 63%; in the data set on Triticum aestivum it was 29%.
On to `COc1cccc(Nc2nc(Cl)nc3c2ncn3C(C)C)c1`, for which the concentration for half-maximal inhibition (IC50) in data set [1] is > 100 µM. Also, the Activity in the data set with Nicotiana tabacum [5] was determined as 38%; with Amaranthus [3] it was 44%; with Triticum aestivum, 5%.
For `COc1cccc(Nc2nc(SC)nc3[nH]cnc23)c1` the same measures were > 100 µM, 91%, 101% and 2%.
